# Source: PubChem BioAssay (Broad Institute)
# Cneo AK release: causes C. neoformans cell lysis; lysis activity, % at 15 µM; AID 651654; adenylate kinase release luminescence, 4 h; normalised: neutral wells 0, clomiphene wells 100; 360,000 tested, 0.2% active;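 active means mean lysis activity across replicates of at least 80%, whatever share of replicates individually reach that level; inactive means mean lysis activity below 80%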
#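 read-out = cell lysis signal | test system = log-phase Cryptococcus neoformans yeast cells | input = cells at 5 × 10^6 per mL | medium = fresh YPD growth medium | signal = luminescent adenylate kinase detection reagent | timing = 4 h at 37 °C static, read 1 h later | dosing = single dose | controls = Clomiphene as positive lysis control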
# SIRT5 block: inhibitors of human sirtuin-5 desuccinylase | AID 652115 | 330,000 tested, 1.1% active | inhibition, % at 15 µM | Purified SirT5, succinyl-peptide AMC, trypsin-coupled fluorescence | Q9NXA8; in the data active means inhibition above about 15%; inconclusive means no clear call, values can overlap the other calls
# Target sequence (Q9NXA8 whole entry, looked up): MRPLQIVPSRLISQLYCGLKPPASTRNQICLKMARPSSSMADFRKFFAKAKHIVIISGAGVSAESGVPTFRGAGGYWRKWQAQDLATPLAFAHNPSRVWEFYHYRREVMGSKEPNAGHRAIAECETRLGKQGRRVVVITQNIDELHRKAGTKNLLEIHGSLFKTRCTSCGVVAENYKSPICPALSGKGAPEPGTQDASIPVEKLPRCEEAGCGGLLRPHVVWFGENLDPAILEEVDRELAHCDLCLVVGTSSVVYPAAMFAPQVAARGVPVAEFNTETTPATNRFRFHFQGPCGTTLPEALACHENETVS
# S100A4 MyoIIA: S100A4-myosin IIA interaction inhibition; P26447; S100A4/TAMRA-MyoIIA peptide fluorescence polarization; inhibition, % at 10.7 µM; 360,000 tested, 0.14% active;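 active means mean inhibition of at least 70% across replicates, with every replicate also reaching that level; inconclusive means mean inhibition reaches 70% but some replicates fall short; inactive means mean inhibition below 70%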
# Target sequence (P26447 whole entry, looked up): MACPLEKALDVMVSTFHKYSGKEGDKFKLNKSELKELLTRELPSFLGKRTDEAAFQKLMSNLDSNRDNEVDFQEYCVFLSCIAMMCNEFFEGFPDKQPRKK
#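 Test system: S100A4 monomer protein; Medium: HEPES pH 7.2 with CaCl2, KCl, NaCl, DTT, Triton; Probe or stimulus: TAMRA-labelled myosin IIA heavy-chain peptide probe, 5 nM; Doses: one dose per compound; Times: polarization read 5 min after assay mix addition, stable 5–60 min; Benchmarks: neutral control DMSO, positive control TFP.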
# PGC1a acetyl inh: PGC1a acetylation modulation, inhibitor mode; U2OS PGC1a acetylation, AlphaScreen anti-acetyl-lysine; with virally co-expressed GCN5 acetyltransferase; inhibition, % at 15.6 µM; 350,000 tested, 0.17% active;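 active means every replicate shows inhibition of at least 40%; inconclusive means mean inhibition at least 40% but some replicate below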
# Ecoli rRNA inh: inhibitors of bacterial rRNA selective over humanized ribosomes | E. coli WT GFP vs humanized-ribosome RFP mutants, fluorescence, 24 h; hits give low values; DMSO median 0, no signal -100 | GFP signal change (wild-type ribosome), % (no concentration beside the values) | 350,000 tested, 1.6% active;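 active means significant combined selectivity score with lowered wild-type GFP, culture density cut under 30%, mutant RFP and density less affected; inactive means any of these conditions unmet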
# Statin myotox sup: suppressors of simvastatin-induced myotoxicity in C2C12 myotubes | rescue of ATP level, % at 7.49 µM | ATP luminescence, 48 h; scaled: DMSO 0, geranylgeraniol control 100 | 330,000 tested, 0.78% active;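 active means mean ATP rescue above about 67%, or every replicate alone reaching that limit, limit read from the data, passing the limit was not always enough; inconclusive means no clear call, values can overlap the other calls; inactive means mean under the limit and some replicate under it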;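 further: myotubes were challenged with 10 µM simvastatin during compound exposure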
# AID977621: wild-type E. coli growth inhibition versus H69 humanized strain – H69 mutant RFP, wild-type GFP, cherry-pick, dose response; shares compounds with Ecoli rRNA inh; fluorescence, 24 h; activity change, negative = inhibition at 50 µM; 1,900 tested, under 10 active;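 active means Wild-type ribosome reporter drop at least double the humanized mutant ribosome reporter drop, growth loss under a set limit; inconclusive means no clear call, values can overlap the other calls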;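 further: wild-type GFP and H69 mutant RFP strains grown together 50/50 in each well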
# AID977628: E. coli growth inhibition, wild-type GFP versus h24 humanized RFP strain, dose response, h24 mutant RFP vs wild-type GFP, cherry-pick | shares compounds with Ecoli rRNA inh | E. coli WT GFP strain growth, fluorescence, 24 h | activity change, negative = inhibition at 50 µM | 1,900 tested, under 10 active | AID 977628;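 active means compound lowering the normal-ribosome reporter at least twice as much as the humanized-ribosome reporter, growth loss under a set limit; inconclusive means no clear call, values can overlap the other calls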;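 further: wild-type GFP and h24 humanized RFP strains co-cultured 1 to 1 per well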
# Numbers stand for hits; . = inactive; ? = inconclusive; / = not tested or not shown; ! = a repeat was not active. Compounds with a hit are over-represented: about 3% of the library has one in this group of screens.
SMILES,Cneo AK release,SIRT5 block,S100A4 MyoIIA,PGC1a acetyl inh,Ecoli rRNA inh,Statin myotox sup,AID977621,AID977628
Cc1ccc(S(=O)(=O)N(C)C[C@@H]2Oc3c(NS(=O)(=O)c4cn(C)cn4)cccc3C(=O)N([C@@H](C)CO)C[C@@H]2C)cc1,/,/,/,.,.,.,/,/
COCC#Cc1ccc2c(c1)O[C@@H](CN(C)C(=O)c1ccccc1)[C@H](C)CN([C@@H](C)CO)S2(=O)=O,.,.,.,.,.,.,/,/
O=C(NCC[C@H]1CC[C@H](NS(=O)(=O)Cc2ccccc2)[C@@H](CO)O1)C1CCCC1,.,.,.,.,.,.,/,/
CCCNC(=O)N1CC2(C1)[C@H](c1ccccc1)[C@@H](CO)N2Cc1cccc(F)c1,/,.,.,.,.,/,/,/
CN(C)S(=O)(=O)c1cccc(C(=O)Nc2ccc(C(=O)Nc3cccc(S(N)(=O)=O)c3)cc2)c1,.,/,.,.,-24,.,/,.
C[C@@H]1CN([C@@H](C)CO)S(=O)(=O)c2ccc(C3=CCCCC3)cc2O[C@H]1CN(C)CC1CC1,/,/,/,.,.,.,/,/
CCOC(=O)C(C)Sc1nc(N2CCOCC2)c2c(c1C#N)CC(C)(C)OC2 (stereo not drawn),.,.,.,.,-29,/,.,.
COc1ccc(S(=O)(=O)n2cccc2)cc1,.,.,.,.,-23,/,?,?
CC(Oc1ccccc1)C(=O)NC1CCCCCCC1 (stereo not drawn),.,.,.,/,.,.,/,/
CSc1ccccc1NC(=O)c1ccccc1N(Cc1ccccc1)S(C)(=O)=O,.,.,.,.,-24,102,.,/
Cc1noc(C)c1NC(=O)Nc1ccc2c(c1)C(=O)N([C@@H](C)CO)C[C@@H](C)[C@H](CN(C)C(=O)Nc1ccc3c(c1)OCO3)OCCCC[C@@H](C)O2,.,.,.,.,.,/,?,.
CN(C)C(=O)C[C@H]1C=C[C@H](NC(=O)Nc2cccc(F)c2)[C@H](CO)O1,.,.,.,.,.,.,/,/
CCOc1ccc2[nH]c3c(NCCN(C)C)ncnc3c2c1,.,.,.,.,-13.4,.,.,?
C[C@@H]1CCCCO[C@H](CN(C)C)[C@@H](C)CN([C@H](C)CO)C(=O)c2cc(NC(=O)Nc3cccc4ccccc34)ccc2O1,.,.,.,.,.,.,.,?
COc1ccc2c3c(n(C)c2c1)[C@H](CO)N(Cc1ccncc1)CC31CN(C(=O)C2CC2)C1,/,.,.,/,.,/,/,/
COc1ccc(OC)c(NC(=O)COC(=O)Cn2nnc(-c3ccccc3)n2)c1,.,.,.,.,.,.,/,/
Fc1ccc(Br)cc1SCCc1ccncc1,.,.,.,.,-25,.,.,.
Cc1cc(C)c(OCCN(C)Cc2ccccc2)c(Br)c1,/,.,.,/,-23,/,.,.
CN(C)c1ccc(-c2nnn(Cc3ccccc3Br)n2)cc1,.,.,.,.,-19,.,?,/
COc1ccc(Cl)cc1C(=O)NC(=S)Nc1ccccc1N1CCOCC1,.,.,.,.,.,.,/,/
CCn1ncc(Br)c1C(=O)Nc1ccc2c(c1)OCCO2,/,.,.,.,-21,/,/,.
CN(Cc1ccc(F)cc1)C(=O)CN1CCN(S(=O)(=O)c2ccc3c(c2)OCCCO3)CC1,.,.,.,/,-18,.,/,?
CCCNC(=O)N(C)C[C@H]1Oc2cc(C#CC3CC3)ccc2S(=O)(=O)N([C@@H](C)CO)C[C@H]1C,.,.,.,.,.,.,/,/
NC(=O)c1ccsc1NC(=O)COC(=O)CSc1ccc(Cl)cc1,.,.,.,.,-21,.,/,?
CCCC(=O)NC(c1ccccc1)c1c(O)ccc2ccccc12 (stereo not drawn),.,.,.,.,.,.,/,/
SMILES,Cneo AK release,SIRT5 block,S100A4 MyoIIA,PGC1a acetyl inh,Ecoli rRNA inh,Statin myotox sup,AID977621,AID977628
c1ccc(-c2ccccc2OCCN2CCCC2)cc1,.,.,.,.,.,.,/,/
Cc1nn(-c2cc(N3CCNCC3)ccc2[N+](=O)[O-])c(=O)c2ccccc12,.,/,/,.,/,.,/,/
CC(=O)Nc1nc(C)c(-c2csc(Nc3ccccn3)n2)s1,/,.,.,.,-20!,/,.,/
CC(C)C[C@H]1COc2cc(Br)ccc2S(=O)(=O)N1,.,.,.,.,-22,.,.,?
C[C@H](CO)N1C[C@H](C)[C@H](CN(C)C(=O)Nc2ccc3c(c2)OCO3)Oc2ncc(C#Cc3ccc(C(F)(F)F)cc3)cc2C1=O,.,.,.,.,.,/,/,/
CC(/C=C1\SC(=S)N(NS(=O)(=O)c2ccc(C)cc2)C1=O)=C\c1ccccc1,.,.,.,.,.,/,/,/
COc1ccccc1-c1ccc2c(c1)O[C@H](CN(C)CC1CCOCC1)[C@H](C)CN([C@@H](C)CO)S2(=O)=O,.,.,.,.,.,.,/,/
COc1ccc2c3c([nH]c2c1)[C@@H](CO)N(C(=O)NC(C)C)CC31CN(Cc2ccccc2)C1,/,.,.,.,.,/,/,/
O=C(NC1CCCC1)[C@H]1[C@H](CO)[C@H]2Cn3c(ccc(-c4cccnc4)c3=O)[C@@H]1N2CCc1ccccc1,.,.,.,/,.,.,/,/
COc1ccc(C#Cc2ccc([C@@H]3[C@@H](CO)N4CCCCN(C(=O)Nc5ccc(F)cc5)C[C@H]34)cc2)cc1,.,.,.,.,-48,/,/,?
O=C(Nc1ccc2nc(-c3ccc4nc[nH]c4c3)[nH]c2c1)c1cccs1,.,/,/,.,/,.,/,/
COc1ccc(OC)c(S(=O)(=O)Nc2cccc3ccc(O)cc23)c1,/,.,.,/,-32,/,.,.
OCCN1CCN(CC(O)COC(c2ccc(F)cc2)c2ccc(F)cc2)CC1 (stereo not drawn),.,.,.,.,.,.,/,/
COc1ccc(S(=O)(=O)N2CCOc3ccccc32)cc1,.,.,.,.,-22,.,.,.
CN(C)S(=O)(=O)c1ccc2oc(SCC(=O)NCC(F)(F)F)nc2c1,.,.,.,.,-14,.,?,.
